For 28 compounds, IC50 results are on record in ChEMBL document CHEMBL3414529, “Discovery and optimization of novel dual dithiocarbamates as potent anticancer agents” (Eur J Med Chem, 2015).

Broadly, the IC50 is the midpoint of a concentration-inhibition curve.

A short description of test [1]: Antiproliferative activity against human H460 cells assessed as inhibition of cell growth after 72 hrs by MTT method. It counts as functional, cell-based. The conditions noted are these: NCI-H460, 72 h. A digest of the protocol:
(§1)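 Tumor cells seeded in 100 µL suspension, 24 h preincubation at 37 °C, 5% CO2. Serial dilutions of compound then added for 72 h; DMSO controls at 0.5% final. Surviving cells quantified by MTT, OD read at 492/620 nm. IC50 is the concentration giving 50% growth inhibition, taken from dose-response curves of a triplicate experiment.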
(Formazan colour is commonly taken as a measure of viable cells.)

A further test relates to HepG2. Kind of test: Antiproliferative activity against human HepG2 cells assessed as inhibition of cell growth after 72 hrs by MTT method. It counts as functional, cell-based. The conditions noted are these: HepG2, 72 h. A digest of the protocol:
as §1

A further test deals with MCF7. Kind of test: Antiproliferative activity against human MCF7 cells assessed as inhibition of cell growth after 72 hrs by MTT method. It counts as functional, cell-based. The conditions noted are these: MCF7, 72 h. A digest of the protocol:
as §1

The subject of the next test is MDA-MB-453. Kind of test: Antiproliferative activity against human MDA-MB-453 cells assessed as inhibition of cell growth after 72 hrs by MTT method. The test is classed as functional, cell-based. The conditions noted are these: MDA-MB-453, 72 h. A digest of the protocol:
as §1

Another test concerns SW480. In words: Antiproliferative activity against human SW480 cells assessed as inhibition of cell growth after 72 hrs by MTT method. The test is classed as functional, cell-based. The conditions noted are these: SW480, 72 h. A digest of the protocol:
as §1

The test system of another test is NCI-H522. In words: Antiproliferative activity against human NCI-H522 cells assessed as inhibition of cell growth after 72 hrs by MTT method. The conditions noted are these: NCI-H522, 72 h. The test is classed as functional, cell-based. A digest of the protocol:
as §1

Test [2] is described as follows: Antiproliferative activity against human PC3 cells assessed as inhibition of cell growth after 72 hrs by MTT method. The conditions noted are these: PC-3, 72 h. The test is classed as functional, cell-based. A digest of the protocol:
as §1

The nature of test [3]: Antiproliferative activity against human H1299 cells assessed as inhibition of cell growth after 72 hrs by MTT method. The test is classed as functional, cell-based. The conditions noted are these: NCI-H1299, 72 h. A digest of the protocol:
as §1

The subject of the next test is A-375. Kind of test: Antiproliferative activity against human A375 cells assessed as inhibition of cell growth after 72 hrs by MTT method. It counts as functional, cell-based. The conditions noted are these: A-375, 72 h. A digest of the protocol:
as §1

Test [4] in a line: Antiproliferative activity against human COLO205 cells assessed as inhibition of cell growth after 72 hrs by MTT method. It counts as functional, cell-based. The conditions noted are these: COLO 205, 72 h. A digest of the protocol:
as §1

Test [5] is described as follows: Antiproliferative activity against human LO2 cells assessed as inhibition of cell growth after 72 hrs by Alamar Blue method. It counts as cell-based. The conditions noted are these: L02, 72 h. A digest of the protocol: (§2)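 Non-tumor cells seeded at 3.5 × 10³ cells/mL, 100 µL each, preincubated 24 h at 37 °C, 5% CO2. Serial dilutions then added for 72 h; DMSO controls at 0.5% final. Surviving cells measured by Alamar Blue, OD read at 492/620 nm. IC50 from a triplicate experiment.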

The next test has as its system HEK293. Kind of test: Antiproliferative activity against human HEK293 cells assessed as inhibition of cell growth after 72 hrs by Alamar Blue method. The test is classed as cell-based. The conditions noted are these: HEK293, 72 h. A digest of the protocol: as §2
A general note: The colour change of resazurin is a common sign of viable cells or microbes.

As to `CN(C)C(=S)SCC(CSC(=S)N(C)C)C(=O)c1csc2ccccc12`, the IC50 in test [1] stood at 850 nM.
On the same count and under the same terms, the figure for `CN(C)C(=S)SCC(CSC(=S)N(C)C)C(=O)c1ccc(O)cc1` is 30000 nM; for `O=C(c1cnc2ccccc2c1)C(CSC(=S)N1CCSCC1)CSC(=S)N1CCSCC1` it is 125000 nM; for `CN(C)C(=S)SCC(CSC(=S)N(C)C)C(=O)c1ccc(OCc2ccccc2)cc1` it is 9770 nM.
Take `CCN(CC)C(=S)SCC(CSC(=S)N(CC)CC)C(=O)c1cnc2ccccc2c1`: the IC50 in test [1] is 5160 nM.
As for `COc1cccc(C(=O)C(CSC(=S)N(C)C)CSC(=S)N(C)C)c1`, in [1], the IC50 is 1240 nM.
Same read-out and setting: the figure for `CN(C)C(=S)SCC(CSC(=S)N(C)C)C(=O)c1ccccc1` is 1930 nM; for `CN(C)C(=S)SCC(CSC(=S)N(C)C)C(=O)c1cnn2ccccc12` it is 31500 nM.
Same read-out and setting: the figure for `CN(C)C(=S)SCC(CSC(=S)N(C)C)C(=O)c1c(-c2ccccc2)nn2ncccc12` is 58200 nM; for `O=C(c1cnc2ccccc2c1)C(CSC(=S)N1CCCC1)CSC(=S)N1CCCC1` it is 790 nM.
Consider `CN(C)C(=S)SCC(CSC(=S)N(C)C)C(=O)c1nccs1`, for which, in test [1], the IC50 amounted to 840 nM.
Take `CN(Cc1cccnc1)C(=S)SCC(CSC(=S)N(C)Cc1cccnc1)C(=O)c1cnc2ccccc2c1`: the IC50 in [1] was determined as 1000 nM.
In the case of `CN(C)C(=S)SCC(CSC(=S)N(C)C)C(=O)c1ccc2c(c1)ncn2-c1ccccc1`, in [1], the IC50 came to 2200 nM.
For `CN(C)C(=S)SCC(CSC(=S)N(C)C)C(=O)c1cnc2ccccc2c1`, the IC50 worked out at 476 nM in [1]; 54 nM in the test with HepG2; 23 nM with MCF7; 162 nM with MDA-MB-453; 6350 nM in the test with SW480; 139 nM with NCI-H522. For the same compound, the IC50 in test [2] was found to be 431 nM; in test [3] it was 622 nM; in the test with A-375 it was 439 nM; in test [4], 325 nM; in [5] it was 13100 nM; in the test on HEK293, 10800 nM.
Take `CC(=O)C(CSC(=S)N(C)C)CSC(=S)N(C)C`: in test [1], the IC50 was determined as 890 nM.
The same measure, in the same setting: for `O=C(c1cnc2ccccc2c1)C(CSC(=S)N1CCOCC1)CSC(=S)N1CCOCC1` the value was 580 nM.
`CN(C)C(=S)SCC(CSC(=S)N(C)C)C(=O)c1ccc(F)cc1`: the IC50 in test [1] is 1210 nM.
For `O=C(c1cnc2ccccc2c1)C(CSC(=S)N1CCCCC1)CSC(=S)N1CCCCC1`, the IC50 in test [1] turned out to be 4650 nM.
In the case of `CN(C)C(=S)SCC(CSC(=S)N(C)C)C(=O)c1cc2ccccc2oc1=O`, in test [1], the IC50 was found to be 660 nM.
Take `CN(C)C(=S)SCC(CSC(=S)N(C)C)C(=O)c1cnc2ccccn12`: the IC50 in test [1] came to 13000 nM.
In the case of `CN(C)C(=S)SCC(CSC(=S)N(C)C)C(=O)c1ccc[nH]1`, in [1], the IC50 is 97300 nM.
Regarding `CN(C)C(=S)SCC(CSC(=S)N(C)C)C(=O)c1cccnc1`, the IC50 in [1] came to 870 nM.
Same read-out and setting: for `CN(C)C(=S)SCC(CSC(=S)N(C)C)C(=O)c1cnn2ncccc12` the value was 4550 nM.
As to `CN1CCN(C(=S)SCC(CSC(=S)N2CCN(C)CC2)C(=O)c2cnc3ccccc3c2)CC1`, the half-inhibitory concentration (IC50) in test [1] was 2510 nM.
Take `CN(C)C(=S)SCC(CSC(=S)N(C)C)C(=O)c1ccccc1F`: the IC50 in test [1] was determined as 920 nM.
As to `COc1ccccc1C(=O)C(CSC(=S)N(C)C)CSC(=S)N(C)C`, in [1], the IC50 was 810 nM.
On the same count and under the same terms, for `Cc1nc2ccccn2c1C(=O)C(CSC(=S)N(C)C)CSC(=S)N(C)C` the value was 151000 nM; for `CN(C)C(=S)SCC(CSC(=S)N(C)C)C(=O)c1c(-c2ccccc2)nn2ccccc12`, 4090 nM.
